# Measurements published in ChEMBL document CHEMBL2429740, “The synthesis and SAR study of phenylalanine-derived (Z)-5-arylmethylidene rhodanines as anti-methicillin-resistant Staphylococcus aureus (MRSA) compounds” (2013).
# Experiments:
# Assay type in all cases: functional
# Staphylococcus aureus [1] = experiment: Antibacterial activity against methicillin-resistant Staphylococcus aureus ST239 HS770 by microdilution technique
# Staphylococcus aureus [2] = experiment: Antibacterial activity against methicillin-resistant Staphylococcus aureus CA ATCC BAA-1680 by microdilution technique
# Staphylococcus aureus [3] = experiment: Antibacterial activity against methicillin-resistant Staphylococcus aureus ATCC 700698 by microdilution technique
# Staphylococcus aureus [4] = experiment: Antibacterial activity against methicillin-resistant Staphylococcus aureus ATCC BAA-39 by microdilution technique
# Staphylococcus aureus [5] = experiment: Antibacterial activity against methicillin-resistant Staphylococcus aureus ATCC 700787 by microdilution technique
# Staphylococcus aureus [6] = experiment: Antibacterial activity against methicillin-resistant Staphylococcus aureus ATCC 34404 by microdilution technique
# Staphylococcus aureus [7] = experiment: Ratio of MIC for methicillin-resistant Staphylococcus aureus ST239 HS770 in absence of 10% FBS to MIC for methicillin-resistant Staphylococcus aureus ST239 HS770 in presence of 10% FBS
# Outline: (§1)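 MIC determined by the same turbidity-based microdilution method, once in standard medium and once in medium with 10% fetal serum added, to probe serum protein binding. The ratio is the MIC without serum over the MIC with serum, for each strain.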
# Staphylococcus aureus [8] = experiment: Ratio of MIC for methicillin-resistant Staphylococcus aureus CA ATCC BAA-1680 in absence of 10% FBS to MIC for methicillin-resistant Staphylococcus aureus CA ATCC BAA-1680 in presence of 10% FBS; outline: as §1
# Staphylococcus aureus [9] = experiment: Ratio of MIC for methicillin-resistant Staphylococcus aureus ATCC BAA-39 in absence of 10% FBS to MIC for methicillin-resistant Staphylococcus aureus ATCC BAA-39 in presence of 10% FBS; outline: as §1
# Staphylococcus aureus [10] = experiment: Ratio of MIC for methicillin-resistant Staphylococcus aureus ATCC 700698 in absence of 10% FBS to MIC for methicillin-resistant Staphylococcus aureus ATCC 700698 in presence of 10% FBS; outline: as §1
# Staphylococcus aureus [11] = experiment: Ratio of MIC for methicillin-resistant Staphylococcus aureus ATCC 700787 in absence of 10% FBS to MIC for methicillin-resistant Staphylococcus aureus ATCC 700787 in presence of 10% FBS; outline: as §1
# Staphylococcus aureus [12] = experiment: Ratio of MIC for methicillin-resistant Staphylococcus aureus ATCC 34404 in absence of 10% FBS to MIC for methicillin-resistant Staphylococcus aureus ATCC 34404 in presence of 10% FBS; outline: as §1
SMILES,MIC (Staphylococcus aureus [1]),MIC (Staphylococcus aureus [2]),MIC (Staphylococcus aureus [3]),MIC (Staphylococcus aureus [4]),MIC (Staphylococcus aureus [5]),MIC (Staphylococcus aureus [6]),Ratio (Staphylococcus aureus [7]),Ratio (Staphylococcus aureus [8]),Ratio (Staphylococcus aureus [9]),Ratio (Staphylococcus aureus [10]),Ratio (Staphylococcus aureus [11]),Ratio (Staphylococcus aureus [12])
O=C(O)[C@H](Cc1ccccc1)N1C(=O)/C(=C/c2ccccc2Cc2ccccc2)SC1=S,15.6 µg/mL,3.9 µg/mL,7.8 µg/mL,7.8 µg/mL,7.8 µg/mL,15.6 µg/mL,–,–,–,–,–,–
O=C(O)[C@H](Cc1ccccc1)N1C(=O)/C(=C/c2cccc(Oc3ccc(Cl)cc3)c2)SC1=S,–,15.6 µg/mL,7.8 µg/mL,7.8 µg/mL,15.6 µg/mL,7.8 µg/mL,–,–,–,–,–,–
O=C(O)[C@H](Cc1ccccc1)N1C(=O)/C(=C/c2cccc(OCC3CC3)c2)SC1=S,15.6 µg/mL,15.6 µg/mL,15.6 µg/mL,15.6 µg/mL,15.6 µg/mL,15.6 µg/mL,–,–,–,–,–,–
O=C(O)[C@H](Cc1ccccc1)N1C(=O)/C(=C/c2ccccc2Oc2ccccc2)SC1=S,–,1.95 µg/mL,1.95 µg/mL,3.9 µg/mL,1.95 µg/mL,1.95 µg/mL,–,–,–,–,–,–
O=C(O)[C@H](Cc1ccccc1)N1C(=O)/C(=C/c2cccc(-c3ccccc3)c2)SC1=S,1.95 µg/mL,1.95 µg/mL,1.95 µg/mL,0.98 µg/mL,1.95 µg/mL,0.98 µg/mL,2,2,2,2,2,2
O=C(O)[C@H](Cc1ccccc1)N1C(=O)/C(=C/c2cccc(Oc3cccc(F)c3)c2)SC1=S,–,31.2 µg/mL,15.6 µg/mL,15.6 µg/mL,31.2 µg/mL,15.6 µg/mL,–,–,–,–,–,–
O=C(O)[C@H](Cc1ccccc1)N1C(=O)/C(=C/c2ccccc2-c2ccccc2)SC1=S,7.8 µg/mL,7.8 µg/mL,15.6 µg/mL,7.8 µg/mL,15.6 µg/mL,7.8 µg/mL,–,–,–,–,–,–
O=C(O)[C@H](Cc1ccccc1)N1C(=O)/C(=C/c2ccccc2OCc2ccccc2)SC1=S,7.8 µg/mL,7.8 µg/mL,7.8 µg/mL,15.6 µg/mL,15.6 µg/mL,7.8 µg/mL,–,–,–,–,–,–
O=C(O)[C@@H](Cc1ccccc1)N1C(=O)/C(=C/c2cccc(Oc3ccccc3)c2)SC1=S,3.9 µg/mL,1.95 µg/mL,1.95 µg/mL,3.9 µg/mL,3.9 µg/mL,3.9 µg/mL,–,–,–,–,–,–
O=C(O)[C@H](Cc1ccccc1)N1C(=O)/C(=C/c2cccc(Cc3ccccc3)c2)SC1=S,–,1.95 µg/mL,3.9 µg/mL,1.95 µg/mL,3.9 µg/mL,1.95 µg/mL,–,–,–,–,–,–
O=C(c1ccccc1)c1cccc(/C=C2\SC(=S)N([C@@H](Cc3ccccc3)C(=O)O)C2=O)c1,–,3.9 µg/mL,7.8 µg/mL,3.9 µg/mL,7.8 µg/mL,3.9 µg/mL,–,–,–,–,–,–
O=C(O)[C@H](Cc1ccccc1)N1C(=O)/C(=C/c2cccc(-c3nccs3)c2)SC1=S,3.9 µg/mL,31.2 µg/mL,31.2 µg/mL,7.8 µg/mL,31.2 µg/mL,15.6 µg/mL,–,–,–,–,–,–
COc1ccc(Oc2cccc(/C=C3\SC(=S)N([C@@H](Cc4ccccc4)C(=O)O)C3=O)c2)cc1,–,15.6 µg/mL,7.8 µg/mL,7.8 µg/mL,7.8 µg/mL,7.8 µg/mL,–,–,–,–,–,–
CN[C@H](CC(C)C)C(=O)N[C@H]1C(=O)N[C@@H](CC(N)=O)C(=O)N[C@H]2C(=O)N[C@H]3C(=O)N[C@H](C(=O)N[C@H](C(=O)O)c4cc(O)cc(O)c4-c4cc3ccc4O)[C@H](O)c3ccc(c(Cl)c3)Oc3cc2cc(c3O[C@@H]2O[C@H](CO)[C@@H](O)[C@H](O)[C@H]2O[C@H]2C[C@](C)(N)[C@H](O)[C@H](C)O2)Oc2ccc(cc2Cl)[C@H]1O [VANCOMYCIN],≤ 0.48 µg/mL,≤ 0.48 µg/mL,≤ 0.48 µg/mL,≤ 0.48 µg/mL,1.95 µg/mL,≤ 0.48 µg/mL,–,–,–,–,–,–
O=C(O)[C@H](Cc1ccccc1)N1C(=O)/C(=C/c2cccc(OCc3ccccc3)c2)SC1=S,1.95 µg/mL,1.95 µg/mL,3.9 µg/mL,1.95 µg/mL,3.9 µg/mL,1.95 µg/mL,–,–,–,–,–,–
O=C(O)[C@@H](Cc1ccccc1)N1C(=O)/C(=C/c2cccc(Oc3ccc(Cl)cc3)c2)SC1=S,1.95 µg/mL,1.95 µg/mL,3.9 µg/mL,1.95 µg/mL,3.9 µg/mL,1.95 µg/mL,–,–,–,–,–,–
